Measured values reported in paper PMC2992437 (ACS chemical neuroscience, 2010).
Where two headings read alike, the source gives them in different places. Values belong to the molecule of their own block, whether it stands above or below them.

Tests used:
[1] = test system: NPS induced hyperlocomotion; settings: cited from earlier work
NPSR [2] = target: T1, NPSR (Homo sapiens, UniProt Q6W5P4); assay: cAMP assay; assay type: cell-based; settings: Table 5
T1 sequence (Q6W5P4 1-371): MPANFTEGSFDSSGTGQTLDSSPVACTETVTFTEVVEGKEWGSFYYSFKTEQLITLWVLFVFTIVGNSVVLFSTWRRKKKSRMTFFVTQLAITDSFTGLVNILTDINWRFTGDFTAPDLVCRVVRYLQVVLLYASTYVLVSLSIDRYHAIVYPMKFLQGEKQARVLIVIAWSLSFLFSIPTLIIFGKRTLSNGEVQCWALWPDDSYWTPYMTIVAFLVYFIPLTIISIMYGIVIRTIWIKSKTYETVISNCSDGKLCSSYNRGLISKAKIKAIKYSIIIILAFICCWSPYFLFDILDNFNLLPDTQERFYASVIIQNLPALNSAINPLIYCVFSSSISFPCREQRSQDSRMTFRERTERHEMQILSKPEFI

NPSR [3] = target: T1, NPSR; assay: Intracellular calcium assay; assay type: cell-based
NPSR [4] = target: T1, NPSR; assay: Radioligand binding assay, displacement of [125I]Y10-NPS on CHO-NPSR cells
Method in brief: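 Whole CHO-NPSR cells at about 95% confluence were washed with PBS. They were then incubated for 90 min at room temperature in DMEM with 0.1% BSA, 0.15 nM [125I]Y10-NPS and increasing concentrations of unlabeled human NPS or test compound. Nonspecific binding was taken with 1 μM NPS. Cells were washed in ice-cold PBS, lysed in 1 N NaOH and gamma-counted. Experiments were run in duplicate.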

cAMP activity (in words) (NPSR [2]): no cAMP activity
SMILES: COc1cccc(C2c3c(ncn(-c4ccccc4C#N)c3=N)Oc3ccc4ccccc4c32)c1 (centres unmarked) [Compound 3aa, 10-(2-Cyanophenyl)-12-(3-methoxyphenyl)-12H-naphtho[1',2':5,6]pyrano[2,3-d]pyrimidin-11-imine]

IC50 (NPSR [3]): > 30000 nM
SMILES: COc1ccc(C2c3c(N)nc(Cc4ccccc4)nc3Oc3ccc4ccccc4c32)cc1OC (centres unmarked) [Compound 10a]

Ki (NPSR [4]): 210 nM
SMILES: COc1ccc(C2c3c(ncn(CCN4CCOCC4)c3=N)Oc3ccc4ccccc4c32)cc1OC (centres unmarked) [Compound 3a, 10-(2-morpholinoethyl)-12-(3,4-dimethoxyphenyl)-12H-naphtho[1',2':5,6]pyrano[2,3-d]pyrimidin-11-imine]

Continued, molecule first:

SMILES: CCC(C)(CCN1CCOCC1)N(Cc1cc2ccccc2n(C)c1=O)C(=O)C1CCCCC1 (centres unmarked) [Compound 2, N-(3-methyl-1-morpholinopentan-3-yl)-N-((1-methyl-2-oxo-1,2-dihydroquinolin-3-yl)methyl)cyclohexanecarboxamide]
effect on NPS induced hyperlocomotion ([1]; initial pharmacological results): capacity to reduce the NPS induced hyperlocomotion

SMILES: O=C1OC(c2ccccc2)(c2ccccc2)N2CCN(C(=O)NCc3ccc(F)cc3)CC12 (centres unmarked) [Compound 1, N-(4-fluorobenzyl)-1-oxo-3,3-diphenyltetrahydro-1H-oxazolo[3,4-a]pyrazine-7(3H)-carboxamide]
effect on NPS induced hyperlocomotion ([1]; mice): partially reduce the NPS induced hyperlocomotion
